Experimental data published in ChEMBL document CHEMBL4732089, “Novel σ antagonists designed for tumor therapy: Structure - activity relationships of aminoethyl substituted cyclohexanes” (Eur J Med Chem, 2021).
Active and inactive are the calls of the source. The calls are words filed in the database; no cut-off is given here.

Legend:
[1] = target: Sigma non-opioid intracellular receptor 1 (Cavia porcellus, UniProt Q60492); assay: Displacement of [3H]-pentazocine from sigma1 receptor in guinea pig brain membrane incubated for 120 mins by liquid scintillation counting method; format: cell membranes
[2] = target: T1, Sigma intracellular receptor 2 (Rattus norvegicus, UniProt Q5U3Y7); assay: Displacement of [3H]-di-o-tolylguanidine from sigma2 receptor in rat liver membrane incubated for 120 mins by liquid scintillation counting method relative to control; format: cell membranes
T1 sequence (Q5U3Y7 whole entry): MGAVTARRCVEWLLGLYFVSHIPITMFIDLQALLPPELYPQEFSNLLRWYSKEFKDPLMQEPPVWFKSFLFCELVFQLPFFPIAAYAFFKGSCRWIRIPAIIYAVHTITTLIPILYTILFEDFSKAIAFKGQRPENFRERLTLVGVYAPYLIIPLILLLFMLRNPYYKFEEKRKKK
Outline: (§1)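 Competitive binding with [3H]di-o-tolylguanidine on rat liver membranes. Single-concentration values are % inhibition of radioligand binding at 1 µM test compound. Ki values are n = 3 (±SEM), except low-affinity compounds, which were measured once.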

[3] = target: T2, Sigma intracellular receptor 2 (Rattus norvegicus) (UniProt Q5U3Y7); assay: Displacement of [3H]-di-o-tolylguanidine from sigma2 receptor in rat liver membrane at 1 uM incubated for 120 mins by liquid scintillation counting method relative to control; format: cell membranes; outline: as §1
T2 sequence (whole entry): T1 sequence (Q5U3Y7 whole entry)

[4] = species on record: Sus scrofa; assay: Displacement of [3H]-MK-801 from NMDA receptor PCP binding site in pig brain cortex at 1 uM incubated for 150 mins by liquid scintillation counting method relative to control; format: tissue-based
[5] = tested on: DU-145; assay: Antiproliferative activity against human DU145 cells assessed as reduction in cell viability at 10 uM incubated for 72 hrs by SRB assay; format: functional, cell-based
Outline: (§2)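 Cells from ATCC were grown in RPMI 1640 with 10% FBS, glutamine and penicillin-streptomycin. Seeding was 1×10^3 (lung) or 2×10^3 (prostate) cells/well. After 24 h, compounds were added at 10 µM for 72 h. Cells were fixed with 10% TCA and stained with sulforhodamine B for 30 min. Dye was solubilized in Tris base and OD read at 510 nm. Results are expressed as % of DMSO-treated cells.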

[6] = Selectivity for sigma1 receptor in guinea pig brain membrane over sigma2 receptor in rat liver membrane; format: cell membranes
[7] = Drug metabolism in mouse liver microsomes assessed as metabolite 4-((1S,3R)-3-(2-(benzylamino)ethyl)cyclohexyl)benzene-1,2-diol formation measured after 90 mins in presence of NADPH by LC-MS analysis; format: ADME, Microsome; conditions: 1.5 h
Outline: (§3)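 Incubation with mouse liver microsomes and NADPH for 90 min at 37 °C. Metabolites were identified by LC-MS with collision-induced dissociation.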

[8] = Drug metabolism in mouse liver microsomes assessed as metabolite 2-((1R,3S)-3-phenylcyclohexyl)ethanamine formation measured after 90 mins in presence of NADPH by LC-MS analysis; format: ADME, Microsome; conditions: 1.5 h; outline: as §3
[9] = Metabolic stability in mouse liver microsomes assessed as parent compound remaining measured after 90 mins in presence of NADPH
[10] = n-octanol/aqueous buffer distribution coefficient, log D of compound at pH 7.4 by LC-MS analysis; format: physicochemical
Outline: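 Micro shake-flask method using 20 mM MOPS buffer pH 7.4 and n-octanol, mutually pre-saturated for 24 h. DMSO was kept below 1%. Three buffer:octanol volume ratios (1:1, 1:2, 2:1) were each run three times (n = 9). Tubes were vortexed 2 min and centrifuged 10 min at 20 °C. The aqueous layer was quantified by LC-MS against a matrix-matched calibration, and logD calculated from that concentration.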

[11] = tested on: PC-3; assay: Antiproliferative activity against human PC-3 cells assessed as reduction in cell viability at 10 uM incubated for 72 hrs by SRB assay; format: functional, cell-based
Outline: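 PC3 prostate cancer cells grown adherent in RPMI 1640 with 2% glutamine, 10% FBS and 1% penicillin-streptomycin. Seeded at 2 × 10^3 cells/well; compound added at 10 µM 24 h later for 72 h. Cells fixed in 10% TCA, stained with sulforhodamine B 30 min, washed with 1% acetic acid, dye solubilised in Tris base, OD read at 510 nm; viability given as % of DMSO-treated cells.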

[12] = target: Sigma non-opioid intracellular receptor 1 (Rattus norvegicus) (UniProt Q9R0C9); assay: Agonist activity at sigma1 receptor in rat PC12 cells assessed as reduction in KCl-induced Ca2+ influx at 10 nM measured after 30 mins by Fura2AM dye based fluorescence microscopic analysis; format: cell-based; conditions: PC-12
Outline: (§4)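 Single PC12 cells loaded with 0.5 µM fura-2-AM plus 0.01% Pluronic F-127, 30 min, 37 °C, in HEPES saline pH 7.4 (138 mM NaCl, 6 mM KCl, 2 mM CaCl2). Cells were then washed 30 min and perfused. Test compounds were at 10 nM, and Ca2+ influx was triggered with KCl. Excitation was at 340/380 nm and emission at 510 nm. The F340/F380 ratio was calibrated with KD 224 nM. 10–20 cells per slide, ≥5 independent experiments.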

[13] = target: Sigma non-opioid intracellular receptor 1 (Rattus norvegicus) (UniProt Q9R0C9); assay: Antagonist activity at sigma1 receptor in rat PC12 cells assessed as reduction in opipramol activity by measuring increase in Ca2+-influx at 10 nM measured after 30 mins in presence of KCl by Fura2AM dye based fluorescence microscopic analysis relative to control; format: cell-based; set-up: scale not given: the % may be the effect or the level left; outline: as §4
[14] = tested on: NCI-H358; assay: Antiproliferative activity against human NCI-H358 cells assessed as reduction in cell viability at 10 uM incubated for 72 hrs by SRB assay; format: functional, cell-based; outline: as §2
[15] = tested on: NCI-H522; assay: Antiproliferative activity against human NCI-H522 cells assessed as reduction in cell viability at 10 uM incubated for 72 hrs by SRB assay; format: functional, cell-based; outline: as §2
[16] = tested on: NCI-H441; assay: Antiproliferative activity against human NCI-H441 cells assessed as reduction in cell viability at 10 uM incubated for 72 hrs by SRB assay; format: functional, cell-based; outline: as §2
[17] = tested on: CWR22R; assay: Antiproliferative activity against human 22Rv1 cells assessed as reduction in cell viability at 10 uM incubated for 72 hrs by SRB assay; format: functional, cell-based; outline: as §2

Chain of Sigma non-opioid intracellular receptor 1 (Rattus norvegicus) (Q9R0C9 whole entry, the tested form may be a part): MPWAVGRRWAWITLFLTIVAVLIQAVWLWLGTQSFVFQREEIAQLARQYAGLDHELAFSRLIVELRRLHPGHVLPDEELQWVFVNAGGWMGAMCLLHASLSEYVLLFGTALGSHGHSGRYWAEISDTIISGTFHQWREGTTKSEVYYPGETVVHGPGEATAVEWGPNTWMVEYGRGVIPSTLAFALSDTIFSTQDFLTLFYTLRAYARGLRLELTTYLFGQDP
Chain of Sigma non-opioid intracellular receptor 1 (Q60492 whole entry): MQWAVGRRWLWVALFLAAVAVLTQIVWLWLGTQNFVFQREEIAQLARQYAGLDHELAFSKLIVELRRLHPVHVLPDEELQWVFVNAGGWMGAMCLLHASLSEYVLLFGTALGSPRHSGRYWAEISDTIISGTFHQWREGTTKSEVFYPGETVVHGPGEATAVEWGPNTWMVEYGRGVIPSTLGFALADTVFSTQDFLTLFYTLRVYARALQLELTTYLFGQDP

Row | Compound | Ki [1] [µM] | Ki [2] [µM] | inhibition [4] [%] | Activity [5] | also measured
1 | CN(C)CC[C@H]1CCC[C@@H](c2ccccc2)C1 | 0.01 | 0.156 |  |  | 
2 | c1ccc(CNCC[C@@H]2CCC[C@@H](c3ccccc3)C2)cc1 [listing 1 of 2 here] | 0.0018 | 0.057 |  |  | 
3 | NCC[C@@H]1CCC[C@@H](c2ccccc2)C1 | 0.043 |  | 15 |  | inhibition [3]: 43%
4 | CN(C)CC[C@@H]1CCC[C@H](c2ccccc2)C1 | 0.014 | 0.076 |  |  | 
5 | c1ccc(CNCC[C@H]2CCC[C@@H](c3ccccc3)C2)cc1 | 0.0013 | 0.047 |  | Active | Selectivity ratio [6]: 35
6 | NCC[C@H]1CCC[C@@H](c2ccccc2)C1 | 0.138 |  | 14 |  | inhibition [3]: 24%
7 | c1ccc(CNCC[C@@H]2CCC[C@H](c3ccccc3)C2)cc1 [listing 1 of 2 here] | 0.00061 | 0.049 |  |  | Drug metabolism [7]: Metabolite_Detected; Drug metabolism [8]: Metabolite_Detected; remaining at 1.5 h [9]: 43%; logD [10]: 3.23
8 | NCC[C@@H]1CCC[C@H](c2ccccc2)C1 | 0.167 |  | 11 |  | inhibition [3]: 38%
9 | c1ccc(CNCC[C@H]2CCC[C@H](c3ccccc3)C2)cc1 | 0.0014 | 0.046 |  | inactive | logD [10]: 3.34; Selectivity ratio [6]: 35
10 | NCC[C@H]1CCC[C@H](c2ccccc2)C1 | 0.603 |  | 31 |  | inhibition [3]: 60%
11 | CCCN(CCC)CCc1ccc(OC)c(OCCc2ccccc2)c1 |  |  |  |  | Activity [11]: Active
12 | c1ccc(CNCC[C@@H]2CCC[C@@H](c3ccccc3)C2)cc1 [listing 2 of 2 here] |  |  |  | inactive | Selectivity ratio [6]: 35
13 | c1ccc(CNCC[C@@H]2CCC[C@H](c3ccccc3)C2)cc1 [listing 2 of 2 here] |  |  |  | Active | 
14 | CN(C)CCC1CCCC(c2ccccc2)C1 (mixture of isomers) | 0.0042 | 0.115 | 25 |  | 
15 | c1ccc(CCCCNCCC2CCCC(c3ccccc3)C2)cc1 (mixture of isomers) | 0.003 | 0.093 | 11 |  | 
16 | c1ccc([C@@H]2CCC[C@@H](CCN3CCCC3)C2)cc1 (relative stereo) | 0.002 | 0.033 | 28 |  | Activity [12]: inactive; Activity ([13]; PC-12, filed as antagonist): 100%
17 | c1ccc(CNCC[C@@H]2CCC[C@@H](c3ccccc3)C2)cc1 (relative stereo) [listing 1 of 2 here] | 0.0024 | 0.268 |  |  | 
18 | c1ccc([C@H]2CCC[C@@H](CCN3CCCC3)C2)cc1 (relative stereo) | 0.0036 | 0.061 | 36 |  | 
19 | c1ccc([C@H]2CCC[C@H](CCN3CCN(c4ccccc4)CC3)C2)cc1 (relative stereo) | 0.013 | 0.144 | 0 | inactive | 
20 | c1ccc(CNCC[C@@H]2CCC[C@H](c3ccccc3)C2)cc1 (relative stereo) [listing 1 of 2 here] | 0.0018 | 0.13 |  |  | 
21 | c1ccc([C@H]2CCC[C@@H](CCN3CCN(c4ccccc4)CC3)C2)cc1 (relative stereo) | 0.016 | 0.118 | 0 | inactive | 
22 | c1ccc(CNCC[C@@H]2CCC[C@@H](c3ccccc3)C2)cc1 (relative stereo) [listing 2 of 2 here] |  |  | 31 |  | Activity [12]: inactive; Activity ([13]; PC-12, filed as antagonist): 100%
23 | c1ccc(CNCC[C@@H]2CCC[C@H](c3ccccc3)C2)cc1 (relative stereo) [listing 2 of 2 here] |  |  | 11 | Active | Activity [11]: Active; Activity [12]: inactive; Activity ([13]; PC-12): inactive; Activity [14]: Active; Activity [15]: Active; Activity [16]: Active; Activity [17]: Active
